# Results gathered from unrelated publications.
# Protocols differ between the studies behind these lines.
# Target: Serine/threonine-protein kinase TAO2 (TAOK2, Homo sapiens, UniProt Q9UL54)
# Residues used in one study (Q9UL54 1-1235): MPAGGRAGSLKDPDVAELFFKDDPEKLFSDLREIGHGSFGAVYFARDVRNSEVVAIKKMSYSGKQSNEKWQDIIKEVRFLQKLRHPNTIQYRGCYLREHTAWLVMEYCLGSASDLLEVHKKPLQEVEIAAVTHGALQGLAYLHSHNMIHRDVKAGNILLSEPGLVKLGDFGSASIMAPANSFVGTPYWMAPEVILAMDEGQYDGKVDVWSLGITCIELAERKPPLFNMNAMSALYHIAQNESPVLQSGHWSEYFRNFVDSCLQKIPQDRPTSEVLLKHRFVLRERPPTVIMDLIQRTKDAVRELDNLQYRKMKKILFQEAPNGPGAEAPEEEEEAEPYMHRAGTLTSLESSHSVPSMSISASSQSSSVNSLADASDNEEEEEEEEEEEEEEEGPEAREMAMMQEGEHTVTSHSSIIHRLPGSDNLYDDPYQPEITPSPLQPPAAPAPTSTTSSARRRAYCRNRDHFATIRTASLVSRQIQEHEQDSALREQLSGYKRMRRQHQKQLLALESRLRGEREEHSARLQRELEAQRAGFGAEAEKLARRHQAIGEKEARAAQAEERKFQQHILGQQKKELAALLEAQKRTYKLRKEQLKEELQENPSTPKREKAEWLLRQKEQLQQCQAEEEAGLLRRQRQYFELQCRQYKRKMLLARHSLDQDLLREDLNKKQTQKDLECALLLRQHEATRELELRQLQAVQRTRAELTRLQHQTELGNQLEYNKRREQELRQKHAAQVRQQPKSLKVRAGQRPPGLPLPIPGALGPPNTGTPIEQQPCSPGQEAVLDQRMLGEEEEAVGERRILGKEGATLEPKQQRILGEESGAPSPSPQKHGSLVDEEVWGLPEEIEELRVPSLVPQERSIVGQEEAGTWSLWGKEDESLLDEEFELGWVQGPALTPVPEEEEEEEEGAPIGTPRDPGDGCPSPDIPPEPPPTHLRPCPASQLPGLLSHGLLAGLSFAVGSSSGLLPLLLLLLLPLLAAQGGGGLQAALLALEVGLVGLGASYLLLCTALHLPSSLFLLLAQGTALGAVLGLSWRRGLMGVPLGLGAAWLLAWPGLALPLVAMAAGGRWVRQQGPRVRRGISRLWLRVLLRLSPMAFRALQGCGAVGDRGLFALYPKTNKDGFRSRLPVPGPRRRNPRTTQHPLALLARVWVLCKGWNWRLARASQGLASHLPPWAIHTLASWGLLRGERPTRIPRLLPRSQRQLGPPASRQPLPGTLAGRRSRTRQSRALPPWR
SMILES,test,conditions,measurement,value
O=C(Nc1ccc(Oc2ccc(F)cc2)cc1)N1CCc2ncccc2[C@H]1c1ccc(F)cc1,"cell-free assay, competition with immobilised ligand",1 µM,remaining binding,100%
CC(C)(C)c1nc2c(s1)c1nc(N)ncc1c1ccc(NS(=O)(=O)c3c(F)cccc3F)c(F)c12,"enzyme activity, inhibitor, radiometric",1 µM,remaining activity,84%
CC(=O)N1CCC(c2ccc(C(=O)NC3=NCCN3)cc2C(F)(F)F)CC1,"cell-free assay, competition with immobilised ligand",1 µM,remaining binding,100%
Cc1cc(NC(=O)c2cccc3cc(-c4cccc5[nH]nc(N)c45)ccc23)ccc1F,"enzyme activity, inhibitor",0.1 µM,activity vs control,86%
COc1cc(Cl)c(C(=O)N[C@@H](CN[C@H]2CC[C@@H](N)CC2)Cc2ccc(C#N)cc2)cc1-c1ccc(CN[C@H](C)c2ccc(C)cc2)o1,"enzyme activity, inhibitor",1 µM,remaining activity,96%
O=C1CCc2cc(Nc3cc(OC4CCOCC4)c([N+](=O)[O-])cc3Cl)ccc2N1,"cell-free assay, competition with immobilised ligand",1 µM,remaining binding,82%
CCCS(=O)(=O)Nc1ccc(F)c(C(=O)c2c[nH]c3ncc(-c4ccc(Cl)cc4)cc23)c1F,"enzyme activity, inhibitor",1 µM,inhibition,< 10%
COc1cc(-c2cc(-c3ccc(N4CCNCC4)cc3)cnc2C)cc(OC)c1OC,"enzyme activity, inhibitor",0.1 µM,inhibition,2%
O=[N+]([O-])c1cccc2[nH]c(CNc3nc(N4CCOCC4)nc4c3ncn4-c3ccsc3)nc12,"binding, competition with immobilised ligand",10 µM,binding vs control,84%
COc1cccc(CNC(=O)c2nc3scc(COCc4ccc(C(=O)O)cc4)c3c(=O)[nH]2)c1,"cell-free assay, competition with immobilised ligand",1 µM,remaining binding,59.8%
Cc1ccc(Nc2nccc(N(C)c3ccc4c(C)n(C)nc4c3)n2)cc1S(N)(=O)=O,"enzyme activity, inhibitor",0.3 µM,inhibition,43%
COc1cccc2c(NCc3ccccc3)nc(-n3c(N)nc4ccccc43)nc12,"target engagement in cells, inhibitor, chemoproteomics",20 mM,inhibition,-6.8%
Nc1ncnc2occ(-c3ccc(NC(=O)Nc4cc(C(F)(F)F)ccc4F)cc3)c12,"cell-free assay, inhibitor",20 µM,remaining signal,0%
CNC(=O)c1cc(Oc2ccc(NC(=O)Nc3ccc(Cl)c(C(F)(F)F)c3)cc2)ccn1,"enzyme activity, inhibitor",10 µM,inhibition,102%
C[C@@H](c1cccc(C#N)c1)n1cc(Cl)cc(C(N)=O)c1=N,"cell-free assay, competition with immobilised ligand",1 µM,remaining binding,84%
CCN(CC)CCNC(=O)c1c(C)[nH]c(/C=C2\C(=O)Nc3ccc(F)cc32)c1C,"enzyme activity, inhibitor",0.3 µM,inhibition,-3%
C[C@@H]1CCN(c2nccc(-c3cnn4ncccc34)n2)C1,binding,1 µM,remaining binding,75%
